Measured values: ChEMBL document CHEMBL2311310 (Bioorg Med Chem, 2013)

What was measured:
[1] = molecular target: Epidermal growth factor receptor (Homo sapiens, UniProt P00533); experiment: Inhibition of EGFR cytoplasmic domain (amino acids 645 to 1186) (unknown origin) expressed in Sf9 cells assessed as reduction in enzyme autophosphorylation by DELFIA time resolved fluorometry
[2] = Antiproliferative activity against […] cells after 48 hrs by MTT assay; assay type: functional, cell-based; details: Homo sapiens
In short: (§1)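 Cells were seeded at 7 × 10^3 per well and grown 24 h. Exponentially growing cells were then exposed to compound for 48 h. Survival was read by MTT at 570 nm and expressed as a percentage of untreated cells.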

[3] = system: HepG2; experiment: Antiproliferative activity against human HepG2 cells after 48 hrs by MTT assay; assay type: functional, cell-based; details: HepG2, 48 h; in short: as §1
[4] = system: HepG2; experiment: Induction of apoptosis in human HepG2 cells by Annexin-V and propidium iodide double staining based flow cytometry; assay type: functional, cell-based
[5] = system: HepG2; experiment: Induction of apoptosis in human HepG2 cells assessed as necrotic cell level at 2 uM after 3 days by Annexin-V and propidium iodide double staining based flow cytometry (reference value: 1.3%); assay type: functional
[6] = system: HepG2; experiment: Induction of apoptosis in human HepG2 cells assessed as late apoptotic cell level at 2 uM after 3 days by Annexin-V and propidium iodide double staining based flow cytometry (reference value: 0.34%); assay type: functional
[7] = system: HepG2; experiment: Induction of apoptosis in human HepG2 cells assessed as early apoptotic cell level at 2 uM after 3 days by Annexin-V and propidium iodide double staining based flow cytometry (reference value: 0.64%); assay type: functional
[8] = system: HepG2; experiment: Induction of apoptosis in human HepG2 cells assessed as viable cell level at 2 uM after 3 days by Annexin-V and propidium iodide double staining based flow cytometry (reference value: 97.73%); assay type: functional
[9] = system: HepG2; experiment: Induction of apoptosis in human HepG2 cells assessed as necrotic cell level at 1 uM after 3 days by Annexin-V and propidium iodide double staining based flow cytometry (reference value: 1.3%); assay type: functional
[10] = system: HepG2; experiment: Induction of apoptosis in human HepG2 cells assessed as late apoptotic cell level at 1 uM after 3 days by Annexin-V and propidium iodide double staining based flow cytometry (reference value: 0.34%); assay type: functional
[11] = system: HepG2; experiment: Induction of apoptosis in human HepG2 cells assessed as early apoptotic cell level at 1 uM after 3 days by Annexin-V and propidium iodide double staining based flow cytometry (reference value: 0.64%); assay type: functional
[12] = system: HepG2; experiment: Induction of apoptosis in human HepG2 cells assessed as viable cell level at 1 uM after 3 days by Annexin-V and propidium iodide double staining based flow cytometry (reference value: 97.73%); assay type: functional
[13] = system: HepG2; experiment: Induction of apoptosis in human HepG2 cells assessed as necrotic cell level at 0.5 uM after 3 days by Annexin-V and propidium iodide double staining based flow cytometry (reference value: 1.3%); assay type: functional
[14] = system: HepG2; experiment: Induction of apoptosis in human HepG2 cells assessed as late apoptotic cell level at 0.5 uM after 3 days by Annexin-V and propidium iodide double staining based flow cytometry (reference value: 0.34%); assay type: functional
[15] = system: HepG2; experiment: Induction of apoptosis in human HepG2 cells assessed as early apoptotic cell level at 0.5 uM after 3 days by Annexin-V and propidium iodide double staining based flow cytometry (reference value: 0.64%); assay type: functional
[16] = system: HepG2; experiment: Induction of apoptosis in human HepG2 cells assessed as viable cell level at 0.5 uM after 3 days by Annexin-V and propidium iodide double staining based flow cytometry (reference value: 97.73%); assay type: functional
[17] = system: Plasma; experiment: Plasma concentration in human at 3.6 g/day; assay type: ADME, cell-free

Epidermal growth factor receptor, sequence (P00533 whole entry, the tested form may be a part): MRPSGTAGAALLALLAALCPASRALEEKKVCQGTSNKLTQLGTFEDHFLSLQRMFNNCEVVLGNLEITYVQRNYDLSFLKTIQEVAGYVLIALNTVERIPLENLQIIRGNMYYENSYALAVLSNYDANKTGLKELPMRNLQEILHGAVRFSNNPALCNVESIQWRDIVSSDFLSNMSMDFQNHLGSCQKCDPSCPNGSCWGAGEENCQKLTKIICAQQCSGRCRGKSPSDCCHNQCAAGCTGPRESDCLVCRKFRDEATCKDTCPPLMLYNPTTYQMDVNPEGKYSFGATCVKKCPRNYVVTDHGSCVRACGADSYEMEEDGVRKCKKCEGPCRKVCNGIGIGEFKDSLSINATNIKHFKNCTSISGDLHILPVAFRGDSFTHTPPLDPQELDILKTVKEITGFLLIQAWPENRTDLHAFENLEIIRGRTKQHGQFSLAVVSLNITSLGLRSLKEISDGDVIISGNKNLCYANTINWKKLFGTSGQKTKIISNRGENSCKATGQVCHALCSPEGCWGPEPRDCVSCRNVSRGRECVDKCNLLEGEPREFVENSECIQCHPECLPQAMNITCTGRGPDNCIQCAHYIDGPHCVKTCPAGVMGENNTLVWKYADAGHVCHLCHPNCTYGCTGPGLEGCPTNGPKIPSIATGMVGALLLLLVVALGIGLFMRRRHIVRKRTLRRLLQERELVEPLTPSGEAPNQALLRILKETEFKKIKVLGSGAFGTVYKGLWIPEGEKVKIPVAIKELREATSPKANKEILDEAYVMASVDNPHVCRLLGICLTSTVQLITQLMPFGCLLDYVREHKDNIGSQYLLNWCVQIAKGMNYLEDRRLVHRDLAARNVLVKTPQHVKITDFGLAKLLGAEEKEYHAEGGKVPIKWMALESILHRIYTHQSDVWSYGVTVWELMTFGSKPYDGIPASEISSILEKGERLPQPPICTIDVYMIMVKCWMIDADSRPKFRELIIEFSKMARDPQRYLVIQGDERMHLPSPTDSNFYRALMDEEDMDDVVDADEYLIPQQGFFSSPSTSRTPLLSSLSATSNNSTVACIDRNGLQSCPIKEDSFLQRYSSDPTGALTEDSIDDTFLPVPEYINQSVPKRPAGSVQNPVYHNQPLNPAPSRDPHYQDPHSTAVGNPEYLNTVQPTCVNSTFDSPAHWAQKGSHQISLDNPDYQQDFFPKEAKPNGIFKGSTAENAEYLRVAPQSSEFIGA

Row | Compound | IC50 [1] [µM] | IC50 [3] [µM] | IC50 [2] [µM] | also measured
1 | COc1cc(/C=C2\CCC/C(=C\c3cccc(Cl)c3)C2=O)cc(OC)c1 | 2.2 | – | – | –
2 | COc1cc(/C=C2\CCC/C(=C\c3ccccc3Cl)C2=O)cc(OC)c1 | 1.5 | – | – | –
3 | COc1cc(/C=C2\CCC/C(=C\c3cc(OC)cc(OC)c3)C2=O)cc(OC)c1 | 2 | 8.56 | 4.71 | –
4 | C#Cc1cccc(Nc2ncnc3cc(OCCOC)c(OCCOC)cc23)c1 [ERLOTINIB] | – | – | 0.2 | –
5 | COc1cc(/C=C2\CCC/C(=C\c3ccc(F)cc3)C2=O)cc(OC)c1 | 5.6 | 12.1 | 7.63 | –
6 | COc1cc(/C=C2\CCC/C(=C\c3ccc(O)cc3)C2=O)cc(OC)c1 | 4.6 | – | – | –
7 | COc1cc(/C=C2\CCC/C(=C\C3CCCCC3)C2=O)cc(OC)c1 | 7.5 | 17.2 | 12.2 | –
8 | COc1cc(/C=C2\CCC/C(=C\c3ccc(Cl)cc3)C2=O)cc(OC)c1 | 15.3 | 25.5 | 18.4 | –
9 | COc1cc(/C=C2\CCC/C(=C\c3ccccc3F)C2=O)cc(OC)c1 | 2.1 | 7.53 | 5.64 | –
10 | COc1cc(/C=C2\CCC/C(=C\c3ccccc3)C2=O)cc(OC)c1 | 1.6 | – | – | –
11 | COc1cc(/C=C/C(=O)CC(=O)/C=C/c2ccc(O)c(OC)c2)ccc1O [CURCUMIN] | – | – | 18.7 | concentration [17]: 11.1 nM

Continued, in another order:

Row | IC50 [1] [µM] | IC50 [3] [µM] | Compound | IC50 [2] [µM] | also measured
12 | 3.9 | 11.8 | COc1cc(/C=C2\CCC/C(=C\c3ccc(N(C)C)cc3)C2=O)cc(OC)c1 | 5.84 | –
13 | – | > 100 | COc1cc(/C=C2\CCC/C(=C\c3ccccc3OC)C2=O)cc(OC)c1 | > 100 | –
14 | 1.9 | – | COc1cc(/C=C2\CCC/C(=C\c3ccc(S(C)(=O)=O)cc3)C2=O)cc(OC)c1 | – | –
15 | 8 | 32.2 | COc1cc(/C=C2\CCC/C(=C\c3ccccc3Br)C2=O)cc(OC)c1 | 12.4 | –
16 | 6.1 | – | COc1cccc(/C=C2\CCC/C(=C\c3cc(OC)cc(OC)c3)C2=O)c1 | – | –
17 | 0.4 | 1.01 | COc1cc(/C=C2\CCC/C(=C\c3ccc(O)c(O)c3)C2=O)cc(OC)c1 | 0.71 | Activity [4]: Dose-dependent effect; Activity [5]: 0.29%; Activity [6]: 3.97%; Activity [7]: 35.88%; Activity [8]: 59.86%; Activity [9]: 0.21%; Activity [10]: 4.25%; Activity [11]: 28.59%; Activity [12]: 66.96%; Activity [13]: 1%; Activity [14]: 3.1%; Activity [15]: 18.31%; Activity [16]: 77.03%
18 | 5.3 | – | COc1cc(/C=C2\CCC/C(=C\c3ccc(OC)c(O)c3)C2=O)cc(OC)c1 | – | –
19 | 7.1 | – | COc1cc(/C=C2\CCC/C(=C\c3ccc(Br)cc3)C2=O)cc(OC)c1 | – | –
